Experimental data reported in ChEMBL document CHEMBL1135543, “Alpha(1)-adrenoceptor antagonists. 4. Pharmacophore-based design, synthesis, and biological evaluation of new imidazo-, benzimidazo-, and indoloarylpiperazine derivatives” (J Med Chem, 2002).

Experiments:
[1] = molecular target: T1, 5-hydroxytryptamine receptor 1A (Rattus norvegicus, UniProt P19327); assay: Binding affinity against 5-hydroxytryptamine 1A receptor by displacing [3H]8-OH-DPAT radioligand in rat cortex membrane; type: cell membranes
T1 sequence (P19327 whole entry): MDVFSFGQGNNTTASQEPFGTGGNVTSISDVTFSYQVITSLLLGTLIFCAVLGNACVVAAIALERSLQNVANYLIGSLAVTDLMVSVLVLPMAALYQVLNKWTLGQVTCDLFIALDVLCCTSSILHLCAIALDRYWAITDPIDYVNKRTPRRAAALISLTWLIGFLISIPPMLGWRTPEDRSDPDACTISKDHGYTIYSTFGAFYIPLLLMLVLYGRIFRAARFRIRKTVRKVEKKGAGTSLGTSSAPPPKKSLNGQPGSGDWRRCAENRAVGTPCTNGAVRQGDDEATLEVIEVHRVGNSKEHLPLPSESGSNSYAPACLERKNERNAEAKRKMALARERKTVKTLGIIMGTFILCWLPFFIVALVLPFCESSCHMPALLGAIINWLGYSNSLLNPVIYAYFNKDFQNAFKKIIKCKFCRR
In short: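 Rat cortex membranes, pre-incubated 10 min at 37 °C to remove endogenous 5-HT, stored at –80 °C, then resuspended in 50 mM Tris-HCl pH 7.4 (0.2–0.3 mg protein). GF/C filtration, scintillation counting.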

[2] = molecular target: T2, Adrenergic receptor alpha-1 (Rattus norvegicus, UniProt P15823+P23944+P43140); assay: Intrinsic activity against Alpha-1 adrenergic receptor expressed as displacement of [3H]prazosin from rat cerebral cortex membrane in the absence of 1 nM GTP; type: tissue-based
T2 sequence (P15823 whole entry): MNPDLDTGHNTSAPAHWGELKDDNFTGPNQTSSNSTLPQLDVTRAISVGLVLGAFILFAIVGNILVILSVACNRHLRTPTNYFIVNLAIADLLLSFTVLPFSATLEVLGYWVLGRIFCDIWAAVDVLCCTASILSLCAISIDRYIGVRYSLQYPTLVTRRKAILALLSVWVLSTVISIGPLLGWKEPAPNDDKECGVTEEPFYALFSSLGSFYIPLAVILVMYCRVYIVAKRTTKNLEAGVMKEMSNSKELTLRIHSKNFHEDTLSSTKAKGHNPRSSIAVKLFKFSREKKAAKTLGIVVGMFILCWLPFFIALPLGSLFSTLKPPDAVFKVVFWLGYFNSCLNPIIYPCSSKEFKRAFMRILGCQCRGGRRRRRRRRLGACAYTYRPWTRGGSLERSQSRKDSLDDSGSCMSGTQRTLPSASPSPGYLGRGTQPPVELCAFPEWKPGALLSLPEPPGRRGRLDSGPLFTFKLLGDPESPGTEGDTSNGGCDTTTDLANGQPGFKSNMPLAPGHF
T2 sequence (P23944 whole entry): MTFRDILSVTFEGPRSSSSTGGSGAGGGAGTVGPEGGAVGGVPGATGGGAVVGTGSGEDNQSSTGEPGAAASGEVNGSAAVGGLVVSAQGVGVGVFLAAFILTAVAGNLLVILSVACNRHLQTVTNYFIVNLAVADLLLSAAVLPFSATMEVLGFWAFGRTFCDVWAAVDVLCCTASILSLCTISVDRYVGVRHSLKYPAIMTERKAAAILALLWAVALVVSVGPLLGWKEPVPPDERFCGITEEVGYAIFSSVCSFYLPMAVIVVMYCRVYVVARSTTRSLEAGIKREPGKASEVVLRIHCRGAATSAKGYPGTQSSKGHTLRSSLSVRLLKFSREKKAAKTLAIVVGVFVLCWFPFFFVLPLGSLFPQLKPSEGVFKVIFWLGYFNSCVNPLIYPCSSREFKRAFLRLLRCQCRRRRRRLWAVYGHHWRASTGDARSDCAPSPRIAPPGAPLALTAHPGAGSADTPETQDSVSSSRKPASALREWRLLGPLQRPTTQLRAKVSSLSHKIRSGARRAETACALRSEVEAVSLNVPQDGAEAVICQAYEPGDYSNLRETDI
T2 sequence (P43140 whole entry): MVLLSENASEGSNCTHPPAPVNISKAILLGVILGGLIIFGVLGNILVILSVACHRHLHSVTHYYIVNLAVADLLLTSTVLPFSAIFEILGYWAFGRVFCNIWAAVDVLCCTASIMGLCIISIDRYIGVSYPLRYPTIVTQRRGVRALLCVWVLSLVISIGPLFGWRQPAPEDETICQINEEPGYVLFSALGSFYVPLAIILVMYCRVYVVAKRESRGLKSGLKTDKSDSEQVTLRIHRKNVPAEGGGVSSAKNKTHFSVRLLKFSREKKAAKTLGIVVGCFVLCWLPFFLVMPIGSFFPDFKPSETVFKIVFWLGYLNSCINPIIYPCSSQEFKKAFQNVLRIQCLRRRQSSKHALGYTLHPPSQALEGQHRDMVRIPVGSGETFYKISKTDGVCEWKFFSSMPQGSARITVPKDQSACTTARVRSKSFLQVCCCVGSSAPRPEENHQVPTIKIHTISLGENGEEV
In short: (§1)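 [3H]prazosin competition on rat cerebral cortex membranes, run with and without GTP (1 nM in table footnote, 1 mM in text). The GTP shift is the ratio of the affinity constant with GTP to that without. Values are means ± SEM of three experiments.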

[3] = molecular target: T2, Adrenergic receptor alpha-1; assay: Intrinsic activity against Alpha-1 adrenergic receptor expressed as displacement of [3H]prazosin from rat cerebral cortex membrane in the presence of 1 nM GTP; type: tissue-based; in short: as §1
[4] = molecular target: T3, Adrenergic receptor alpha-2 (Rattus norvegicus, UniProt P22086+P19328+P22909); assay: Binding affinity against Alpha-2 adrenergic receptor by displacing [3H]rauwolscine radioligand in rat cortex membrane; type: cell membranes, Brain
T3 sequence (P22086 whole entry): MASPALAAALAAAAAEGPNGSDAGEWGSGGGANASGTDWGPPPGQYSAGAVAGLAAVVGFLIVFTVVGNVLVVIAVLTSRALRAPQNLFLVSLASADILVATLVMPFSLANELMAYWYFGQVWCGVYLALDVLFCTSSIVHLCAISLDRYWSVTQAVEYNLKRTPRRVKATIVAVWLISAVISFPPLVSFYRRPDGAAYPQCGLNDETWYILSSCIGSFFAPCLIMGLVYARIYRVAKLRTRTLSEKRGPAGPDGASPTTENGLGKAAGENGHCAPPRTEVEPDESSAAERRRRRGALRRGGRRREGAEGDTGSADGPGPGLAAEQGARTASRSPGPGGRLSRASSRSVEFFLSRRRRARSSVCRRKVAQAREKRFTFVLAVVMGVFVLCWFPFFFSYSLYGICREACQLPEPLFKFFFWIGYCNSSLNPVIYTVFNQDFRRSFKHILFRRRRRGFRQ
T3 sequence (P19328 whole entry): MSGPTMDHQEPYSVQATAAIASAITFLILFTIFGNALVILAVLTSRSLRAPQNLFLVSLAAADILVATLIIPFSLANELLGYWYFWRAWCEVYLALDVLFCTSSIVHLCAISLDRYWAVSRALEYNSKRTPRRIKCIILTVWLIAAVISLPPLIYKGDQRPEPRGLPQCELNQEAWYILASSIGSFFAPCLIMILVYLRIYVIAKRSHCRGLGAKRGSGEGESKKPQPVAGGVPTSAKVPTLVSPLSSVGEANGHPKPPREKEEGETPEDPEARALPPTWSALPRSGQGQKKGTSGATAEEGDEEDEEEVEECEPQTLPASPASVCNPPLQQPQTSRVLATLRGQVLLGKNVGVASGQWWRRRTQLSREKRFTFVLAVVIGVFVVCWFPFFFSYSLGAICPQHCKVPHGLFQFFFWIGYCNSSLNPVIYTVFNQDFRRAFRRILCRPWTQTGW
T3 sequence (P22909 whole entry): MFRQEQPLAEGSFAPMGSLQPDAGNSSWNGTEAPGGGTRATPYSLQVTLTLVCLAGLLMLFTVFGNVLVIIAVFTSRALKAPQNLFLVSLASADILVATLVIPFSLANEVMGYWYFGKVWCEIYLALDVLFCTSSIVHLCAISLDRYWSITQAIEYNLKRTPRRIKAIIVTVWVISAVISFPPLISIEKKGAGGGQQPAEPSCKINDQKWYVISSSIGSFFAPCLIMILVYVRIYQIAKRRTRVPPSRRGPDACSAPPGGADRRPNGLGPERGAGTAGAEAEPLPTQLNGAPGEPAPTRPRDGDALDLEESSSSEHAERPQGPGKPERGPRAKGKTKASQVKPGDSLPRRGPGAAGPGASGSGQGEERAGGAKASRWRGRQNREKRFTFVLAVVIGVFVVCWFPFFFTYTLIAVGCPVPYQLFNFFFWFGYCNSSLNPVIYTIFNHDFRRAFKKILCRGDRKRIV

[5] = molecular target: T2, Adrenergic receptor alpha-1; assay: Intrinsic activity for displacement of [3H]- prazosin from Alpha-1 adrenergic receptor of rat cerebral cortex membrane in the absence of 1 nM GTP; type: tissue-based
[6] = molecular target: T2, Adrenergic receptor alpha-1; assay: Intrinsic activity for displacement of [3H]- prazosin from Alpha-1 adrenergic receptor of rat cerebral cortex membrane in the presence of 1 nM GTP; type: tissue-based
[7] = molecular target: T2, Adrenergic receptor alpha-1; assay: Binding affinity against Alpha-1 adrenergic receptor by displacing [3H]prazosin radioligand in rat cortex membrane.; type: cell membranes, Brain

Ki [1] [nM] | Ki [2] [nM] | Ki [3] [nM] | Ki [4] [nM] | Ki [5] [nM] | Ki [6] [nM] | Ki [7] [nM] | Structure (SMILES)
253 | 1 | 1.6 | 20 | – | – | – | COc1ccccc1N1CCN(CCCCn2nc(-n3ccc4ccccc43)ccc2=O)CC1
123 | – | – | 24.5 | 4.9 | 8.33 | 4.6 | O=c1ccc(-n2ccnc2)nn1CCCCCCCN1CCN(c2ccccc2Cl)CC1
